Test results taken from ChEMBL document CHEMBL3779825, “Design, Synthesis, and Structural Optimization of Lycorine-Derived Phenanthridine Derivatives as Wnt/β-Catenin Signaling Pathway Agonists” (J Nat Prod, 2016).
Active and inactive are the calls of the source. The calls are words filed in the database; no cut-off is given here.

Columns and labels:
Format in all cases: cell-based
[1] = Activation of Wnt/beta-catenin signaling pathway in HEK293T cells in presence of Wnt3a-conditioned medium incubated for 6 hrs by luciferase reporter gene assay; conditions: Homo sapiens; HEK-293T
How it was run: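 HEK293T cells were grown in DMEM with 10% heat-inactivated FBS at 37 °C in 5% CO2. Cells were seeded in 24-well plates and lipofected with 250 ng total plasmid per well: 20 ng TOPFlash, 25 ng EGFP-C1, and LacZ plasmid as filler. Luciferase luminescence was normalized to lysate GFP fluorescence. The value reported is the concentration doubling Wnt activation.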

[2] = Activation of Wnt/beta-catenin signaling pathway in HEK293T cells assessed as increase in Axin-2 expression at 5 to 20 uM in presence of Wnt3a-conditioned medium incubated for 6 hrs by quantitative real time PCR analysis; conditions: Homo sapiens, HEK-293T
How it was run: (§1)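 HEK293T cells were grown in DMEM with 10% (v/v) heat-inactivated FBS at 37 °C in 5% CO2/95% air. Cells were exposed to compound together with control medium or Wnt3a-conditioned medium for 6 h.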

[3] = Activation of Wnt/beta-catenin signaling pathway in HEK293T cells assessed as increase in NKD1 expression at 5 to 20 uM in presence of Wnt3a-conditioned medium incubated for 6 hrs by quantitative real time PCR analysis; conditions: Homo sapiens, HEK-293T; how it was run: as §1
[4] = Activation of Wnt/beta-catenin signaling pathway in HEK293T cells preincubated for 1 hr followed by Wnt3a stimulation and subsequent addition of compound measured after 6 hrs by luciferase reporter gene assay; conditions: Homo sapiens; HEK-293T

Row | SMILES | CD [1] | further results
1 | CCc1cccc2c1N(C)Cc1cc(OC)c(OC)cc1-2 | 2.5 µM | –
2 | C=Cc1cccc2c1N(C)Cc1cc(OCC)c(OCC)cc1-2 | inactive | –
3 | NCCn1cc(COc2ccccc2OCc2cn(CCN)nn2)nn1 | – | Activity [1]: Active
4 | CCc1cccc2c1N(C)Cc1cc(OCc3cc(C)n(C)n3)c(OCc3cc(C)n(C)n3)cc1-2 | inactive | –
5 | CCc1cccc2c1N(C)Cc1cc(OCc3cc(C)nn3C)c(OCc3cc(C)nn3C)cc1-2 | inactive | –
6 | C=Cc1cccc2c1N(C)Cc1cc(O)c(O)cc1-2 | 10 µM | –
7 | CCc1cccc2c1N(C)Cc1cc(OCc3cc4cc(Cl)ccc4s3)c(OCc3cc4cc(Cl)ccc4s3)cc1-2 | inactive | Activity [2]: inactive; Activity [3]: inactive
8 | C=Cc1cccc2c1N(C)Cc1cc3c(cc1-2)OCO3 | inactive | –
9 | O=C1N[C@H]2[C@H](CS[C@H]2CCCCC(=O)ON2C(=O)CCC2=O)N1 | – | Activity [1]: inactive
10 | CCc1cccc2c1N(C)Cc1cc3c(cc1-2)OCO3 | 5 µM | –
11 | CCc1cccc2c1N(C)Cc1cc(OCc3cn(CCNC(C)=O)nn3)c(OCc3cn(CCNC(C)=O)nn3)cc1-2 | 2.5 µM | Activity [2]: Active; Activity [3]: Active
12 | CCOc1cc2c(cc1OCC)-c1cccc(CC)c1N(C)C2 | 5 µM | –
13 | NCCn1cc(COc2cccc(OCc3cn(CCN)nn3)c2)nn1 | – | Activity [1]: Active
14 | CCc1cccc2c1N(C)Cc1cc(OCc3cc(OC)cc(OC)c3)c(OCc3cc(OC)cc(OC)c3)cc1-2 | inactive | –
15 | CCc1cccc2c1N(C)Cc1cc(OCc3cn(CCN)nn3)c(OCc3cn(CCN)nn3)cc1-2 | 1.25 µM | Activity [2]: Active; Activity [3]: Active
16 | [N-]=[N+]=NCCNC(=O)CCCC[C@@H]1SC[C@@H]2NC(=O)N[C@@H]21 | – | Activity [1]: inactive
17 | CCc1cccc2c1N(C)Cc1cc(OCc3cn(CCNC(=O)CCCC[C@@H]4SC[C@@H]5NC(=O)N[C@@H]54)nn3)c(OCc3cn(CCNC(=O)CCCC[C@@H]4SC[C@@H]5NC(=O)N[C@@H]54)nn3)cc1-2 | – | CD [4]: 0.325 µM
18 | CCc1cccc2c1N(C)Cc1cc(OCc3ccc(-n4cccn4)cn3)c(OCc3ccc(-n4cccn4)cn3)cc1-2 | inactive | –
19 | O=C(O)CCCC[C@@H]1SC[C@@H]2NC(=O)N[C@@H]21 | – | Activity [1]: inactive
20 | CCc1cccc2c1N(C)Cc1cc(OCc3ccc(-c4ccccc4C(=O)OC)cc3)c(OCc3ccc(-c4ccccc4C(=O)OC)cc3)cc1-2 | inactive | Activity [2]: inactive; Activity [3]: inactive
21 | C#CCOc1cc2c(cc1OCC#C)-c1cccc(CC)c1N(C)C2 | 5 µM | –
22 | CCc1cccc2c1N(C)Cc1cc(O)c(O)cc1-2 | 5 µM | –
